In ChEMBL document CHEMBL4049408, “Exploration of 2-((Pyridin-4-ylmethyl)amino)nicotinamide Derivatives as Potent Reversal Agents against P-Glycoprotein-Mediated Multidrug Resistance” (J Med Chem, 2017):
pIC50: −log10 of the molar value. Activity calls are given as the source filed them. The rule behind the calls is not given here.

Legend:
[1] = target: T1, ATP-dependent translocase ABCB1 (Homo sapiens, UniProt P08183); assay: (§1) Inhibition of ABCB1 in human K562/A02 cells assessed as potentiation of adriamycin-mediated cytotoxicity by measuring reduction in ADR IC50 at 5 uM preincubated for 24 hrs followed by compound washout for 24 hrs and subsequent addition of adriamycin measured after 48 hrs by MTT assay relative to control; assay type: cell-based
T1 sequence (P08183 whole entry): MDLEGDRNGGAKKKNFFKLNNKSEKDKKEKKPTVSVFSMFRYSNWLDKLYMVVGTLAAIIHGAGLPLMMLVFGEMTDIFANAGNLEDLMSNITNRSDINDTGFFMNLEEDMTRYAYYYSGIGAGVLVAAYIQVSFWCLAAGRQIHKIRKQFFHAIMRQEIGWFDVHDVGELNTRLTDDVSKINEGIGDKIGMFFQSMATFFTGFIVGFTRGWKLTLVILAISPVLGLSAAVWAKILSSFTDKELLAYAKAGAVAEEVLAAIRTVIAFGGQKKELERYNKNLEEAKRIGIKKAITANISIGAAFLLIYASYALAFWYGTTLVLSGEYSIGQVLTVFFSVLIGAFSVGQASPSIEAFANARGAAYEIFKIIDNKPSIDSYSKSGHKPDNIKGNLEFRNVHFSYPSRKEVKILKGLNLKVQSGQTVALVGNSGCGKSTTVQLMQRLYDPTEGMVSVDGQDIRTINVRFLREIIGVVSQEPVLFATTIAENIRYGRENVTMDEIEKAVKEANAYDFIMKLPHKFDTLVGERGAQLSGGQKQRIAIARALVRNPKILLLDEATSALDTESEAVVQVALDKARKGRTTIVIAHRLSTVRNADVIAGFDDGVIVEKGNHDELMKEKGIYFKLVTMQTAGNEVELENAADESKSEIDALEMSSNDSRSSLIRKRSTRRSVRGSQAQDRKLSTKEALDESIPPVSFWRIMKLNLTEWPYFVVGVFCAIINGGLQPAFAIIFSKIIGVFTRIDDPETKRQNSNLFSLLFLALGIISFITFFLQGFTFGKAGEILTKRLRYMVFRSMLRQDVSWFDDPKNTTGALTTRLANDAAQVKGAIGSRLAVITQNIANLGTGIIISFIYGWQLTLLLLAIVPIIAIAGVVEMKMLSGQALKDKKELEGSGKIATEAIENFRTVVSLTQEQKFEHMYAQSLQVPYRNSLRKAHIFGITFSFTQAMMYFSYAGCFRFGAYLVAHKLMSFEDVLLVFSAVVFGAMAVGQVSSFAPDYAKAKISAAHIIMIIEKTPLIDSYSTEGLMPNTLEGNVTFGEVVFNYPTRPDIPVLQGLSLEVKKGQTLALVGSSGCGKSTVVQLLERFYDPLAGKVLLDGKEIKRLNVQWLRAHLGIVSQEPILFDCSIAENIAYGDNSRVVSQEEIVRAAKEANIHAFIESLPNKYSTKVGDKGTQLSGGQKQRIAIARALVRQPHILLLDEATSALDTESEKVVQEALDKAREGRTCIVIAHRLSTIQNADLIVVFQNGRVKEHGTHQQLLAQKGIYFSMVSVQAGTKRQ
In short: (§2)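 K562/A02 cells incubated with modulator at 5.0 µM, then washed out. Adriamycin IC50 determined at 0, 6, 12 or 24 h after removal, with an unwashed comparison. Reversal fold = IC50 without inhibitor / IC50 with inhibitor. Mean ± SD of three independent tests.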

K562/A02 [2] = assay: Cytotoxicity against human K562/A02 cells overexpressing P-gp after 48 hrs by MTT assay; assay type: functional, cell-based; settings: K562/A02, 48 h
In short: (§3)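 MTT viability in parental K562 and P-gp-overexpressing K562/A02 cells. Compound alone at a concentration series gives the IC50. Mean ± SD of three independent tests.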

[3] = target: T1, ATP-dependent translocase ABCB1; assay: Inhibition of ABCB1 in human K562/A02 cells assessed as increase in intracellular adriamycin accumulation at 1 uM after 2.5 hrs by spectrofluorimetric analysis; assay type: cell-based
In short: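 Intracellular adriamycin measured by its autofluorescence using spectrofluorometry after 2.5 h accumulation in K562/A02 cells. Modulator tested at concentrations up to 5.0 µM; parental K562 and untreated K562/A02 cells as comparators. Mean ± SD of three experiments.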

[4] = target: T1, ATP-dependent translocase ABCB1; assay: as §1, with “washout for 12 hrs and” for “washout for 24 hrs and”; assay type: cell-based; in short: as §2
[5] = target: T1, ATP-dependent translocase ABCB1; assay: as §1, with “washout for 6 hrs and” for “washout for 24 hrs and”; assay type: cell-based; in short: as §2
[6] = target: T1, ATP-dependent translocase ABCB1; assay: Substrate activity at ABCB1 ATPase in human ABCB1 membrane fraction assessed as increase in ATPase activity at 5 uM preincubated with compound followed by addition of MgATP measured after 1 hr by luciferase reporter gene assay relative to control; assay type: cell membranes
[7] = target: T1, ATP-dependent translocase ABCB1; assay: Inhibition of ABCB1 in human K562/A02 cells assessed as potentiation of adriamycin-mediated cytotoxicity by measuring reduction in ADR IC50 at 5 uM preincubated for 24 hrs followed by compound washout and subsequent addition of adriamycin measured after 48 hrs by MTT assay relative to control; assay type: cell-based
In short: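 K562/A02 cells incubated with modulator at 5.0 µM, then washed out. Reversal fold = IC50 without inhibitor / IC50 with inhibitor. Mean ± SD of three independent tests.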

[8] = target: T1, ATP-dependent translocase ABCB1; assay: Substrate activity at ABCB1 ATPase in human ABCB1 membrane fraction assessed as increase in ATPase activity at 0.5 uM preincubated with compound followed by addition of MgATP measured after 1 hr by luciferase reporter gene assay relative to control; assay type: cell membranes
[9] = target: T1, ATP-dependent translocase ABCB1; assay: Inhibition of ABCB1 in human K562/A02 cells assessed as potentiation of adriamycin-mediated cytotoxicity by measuring reduction in ADR IC50 at 5 uM after 48 hrs by MTT assay relative to control; assay type: cell-based
In short: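 K562/A02 cells exposed to a series of adriamycin concentrations with modulator at 5.0 µM; 0.1% DMSO as solvent control. IC50 read by MTT. Reversal fold = IC50 without inhibitor / IC50 with inhibitor. Mean ± SD of three independent tests.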

[10] = target: T1, ATP-dependent translocase ABCB1; assay: Inhibition of ABCB1 in human K562/A02 cells assessed as increase in intracellular Rh123 accumulation at 5 uM up to 90 mins by flow cytometry; assay type: cell-based; settings: 1.5 h
In short: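 K562/A02 cells treated with 5.0 µM modulator; Rh123-associated mean fluorescence intensity read by flow cytometry at 5, 10, 25, 30, 60 and 90 min. Untreated cells as negative control. Mean ± SD of three experiments.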

K562 = assay: Cytotoxicity against human K562 cells after 48 hrs by MTT assay; assay type: functional, cell-based; settings: K562, 48 h; in short: as §3
[11] = target: T1, ATP-dependent translocase ABCB1; assay: Inhibition of ABCB1 ATPase in human ABCB1 membrane fraction assessed as decrease in ATPase activity at 0.5 uM preincubated with compound followed by addition of MgATP measured after 1 hr by luciferase reporter gene assay relative to control; assay type: cell membranes
[12] = target: T1, ATP-dependent translocase ABCB1; assay: Inhibition of ABCB1 in human K562/A02 cells assessed as potentiation of vinblastine-mediated cytotoxicity at 5 uM after 48 hrs by MTT assay; assay type: cell-based
In short: (§4)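 K562/A02 cells given daunorubicin, paclitaxel, vinblastine (P-gp substrates) or cyclophosphamide (non-substrate), each with modulator at 5.0 µM; cytotoxicity then measured. Mean ± SD of three independent tests.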

[13] = target: T1, ATP-dependent translocase ABCB1; assay: Inhibition of ABCB1 in human K562/A02 cells assessed as potentiation of daunorubicin-mediated cytotoxicity at 5 uM after 48 hrs by MTT assay; assay type: cell-based; in short: as §4
K562/A02 [14] = assay: Potentiation of cyclophosphamide-mediated cytotoxicity against human K562/A02 cells at 5 uM after 48 hrs by MTT assay; assay type: functional, cell-based; in short: as §4
[15] = Selectivity index, ratio of IC50 for human GES-1 cells to EC50 for inhibition of ABCB1 in human K562/A02 cells assessed as potentiation of adriamycin-induced cytotoxicity by measuring compound concentration required for reduction of ADR IC50
In short: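 SI = IC50 in GES-1 cells divided by EC50 for reversal of adriamycin resistance in K562/A02 cells.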

[16] = target: T1, ATP-dependent translocase ABCB1; assay: Inhibition of ABCB1 in human K562/A02 cells assessed as potentiation of paclitaxel-mediated cytotoxicity at 5 uM after 48 hrs by MTT assay; assay type: cell-based; in short: as §4
K562/A02 [17] = assay: Cytotoxicity against human K562/A02 cells assessed as cell survival at 5 uM after 48 hrs by MTT assay relative to control; assay type: cell-based; settings: k562/a02, 48 h, 5 µM
In short: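 MTT viability assay in P-gp-overexpressing, ADM-resistant K562/A02 cells, alongside parental K562. […] Values are mean ± SD of three independent tests.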

K562/A02 [18] = assay: Effect on ABCB1 level in human K562/A02 cells at 0.1 to 5 uM after 72 hrs by Western blot analysis; assay type: functional, cell-based
In short: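 K562/A02 cells exposed to 0.1, 1.0 or 5.0 µmol/L compound for 72 h. ABCB1 detected by western blot; band intensity expressed as a ratio to β-tubulin.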

[19] = Inhibition of CYP3A4 in rat liver microsomes assessed as 6beta-hydroxytestosterone formation at 40 uM using testosterone as substrate by reverse-phase HPLC analysis; assay type: ADME
GES1 = assay: Cytotoxicity against human GES-1 cells after 48 hrs by MTT assay; assay type: cell-based; settings: GES1, 48 h
In short: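 Survival of GES-1 cells measured across a range of compound concentrations to give the IC50. Mean ± SD of three independent tests.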

inhibition (INH) [3] | inhibition (INH) [10] | Compound | fold change (FC) [1] | pIC50 (K562/A02 [2]) | fold change (FC) [4] | fold change (FC) [5] | fold change (FC) [7] | pIC50 (K562) | also measured
Active | Active | N#CC1(c2ccc(NC(=O)c3cccnc3NCc3ccncc3)cc2)CCCC1 [RIVOCERANIB] | 2.46 | 4.68 to 4.70 | 3.97 | 6.12 | 7.35 | 4.80 to 4.83 | fold change (FC) [6]: 2.68; fold change (FC) [8]: 1.41; fold change (FC) [9]: 8.63 to 8.71
Active | Active | COc1cc2c(cc1OC)CN(CCc1ccc(NC(=O)c3cccnc3NCc3ccncc3)cc1)CC2 | 7.84 | 4.13 | 14.54 | 20.03 | 27.98 | 4.26 | inhibition (INH) [11]: Active; inhibition (INH) [12]: Active; inhibition (INH) [13]: Active; Activity (K562/A02 [14]): inactive; Ratio IC50/EC50 [15]: >836.1; inhibition (INH) [16]: Active; Activity (K562/A02 [17]): Non-Toxic; Activity (K562/A02 [18]): inactive; inhibition (INH) [19]: Not Active; pIC50 (GES1): < 4.00
